Measured values taken from ChEMBL document CHEMBL3351960, “Lumazine peptides penilumamides B-D and the cyclic pentapeptide asperpeptide A from a gorgonian-derived Aspergillus sp. fungus” (2014).
≈ marks a conversion by molar mass, not a printed value. Calls of active or inactive are those of the source. The rule behind the calls is not given here. *1 amine or outer side, *2 acyl side, *3 side chain or, on linkers, in order; H or OH if unused. Where a SMILES comes first, the peptide text is derived from it. [ ]: non-standard residue; d: D form. X1 = O=C(c1cc(O)ccc1N[*:1])[*:2]

Tests used:
[1] = system: A549; test: Cytotoxicity against human A549 cells by SRB assay; format: functional, cell-based
Method in brief: (§1)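 A549 lung carcinoma, HCT-116 colorectal cancer and HeLa cervical carcinoma cells were scored by sulforhodamine B assay, with adriamycin as positive control.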

[2] = system: K562; test: Cytotoxicity against human K562 cells by MTT assay; format: functional, cell-based
Method in brief: (§2)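 K562 erythroleukemia and HL-60 promyelocytic leukemia cells were scored by MTT method, with adriamycin as positive control.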

[3] = system: HL-60; test: Cytotoxicity against human HL60 cells by MTT assay; format: functional, cell-based; method in brief: as §2
[4] = system: HCT-116; test: Cytotoxicity against human HCT116 cells by SRB assay; format: functional, cell-based; method in brief: as §1
[5] = system: HeLa; test: Cytotoxicity against human HeLa cells by SRB assay; format: functional, cell-based; method in brief: as §1
[6] = system: Bacillus cereus; test: Antibacterial activity against Bacillus cereus; format: functional
Method in brief: (§3)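 Run by a previously published antibacterial method against a 10-strain panel, with ciprofloxacin as positive control.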

[7] = system: Salmonella enterica; test: Antibacterial activity against Salmonella enterica; format: functional, organism-based; method in brief: as §3
[8] = system: Kocuria rhizophila; test: Antibacterial activity against Kocuria rhizophila; format: functional, organism-based; method in brief: as §3
[9] = system: Staphylococcus epidermidis; test: Antibacterial activity against Staphylococcus epidermidis; format: functional; method in brief: as §3
[10] = system: Staphylococcus aureus; test: Antibacterial activity against Staphylococcus aureus; format: functional, organism-based; method in brief: as §3
[11] = system: Nocardia brasiliensis; test: Antibacterial activity against Nocardia brasiliensis; format: functional, organism-based; method in brief: as §3
[12] = system: Escherichia coli; test: Antibacterial activity against Escherichia coli; format: functional, organism-based; method in brief: as §3
[13] = system: Vibrio parahaemolyticus; test: Antibacterial activity against Vibrio parahaemolyticus; format: functional, organism-based; method in brief: as §3
[14] = system: Pseudomonas aeruginosa; test: Antibacterial activity against Pseudomonas aeruginosa; format: functional, organism-based; method in brief: as §3
[15] = system: Pseudomonas putida; test: Antibacterial activity against Pseudomonas putida; format: functional, organism-based; method in brief: as §3
[16] = system: Respiratory syncytial virus; test: Antiviral activity against respiratory syncytial virus; format: functional, organism-based
Method in brief: (§4)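 Tested against RSV and HSV-1 by established procedures, with ribavirin as positive control.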

[17] = system: Human alphaherpesvirus 1; test: Antiviral activity against HSV1; format: functional, organism-based; method in brief: as §4
[18] = system: Acetylcholinesterase; test: Inhibition of AChE (unknown origin) by Ellman's method; conditions: Homo sapiens

SMILES	Activity [1]	Activity [2]	Activity [3]	Activity [4]	Activity [5]	Activity [6]	Activity [7]	Activity [8]	Activity [9]	Activity [10]	Activity [11]	Activity [12]	Activity [13]	Activity [14]	Activity [15]	Activity [16]	Activity [17]	inhibition [18]	MIC [6]	MIC [9]
COC(=O)c1ccccc1NC(=O)[C@H](CC[S+](C)[O-])NC(=O)c1cnc2c(n1)c(=O)n(C)c(=O)n2C (some centres undefined)	inactive	inactive	inactive	inactive	inactive	inactive	inactive	inactive	inactive	inactive	inactive	inactive	inactive	inactive	inactive	inactive	inactive	inactive	–	–
COC(=O)c1ccccc1NC(=O)[C@H](CCSC)NC(=O)c1cnc2c(n1)c(=O)n(C)c(=O)n2C	inactive	inactive	inactive	inactive	inactive	inactive	inactive	inactive	inactive	inactive	inactive	inactive	inactive	inactive	inactive	inactive	inactive	inactive	–	–
C[C@H](NC(=O)c1cnc2c(n1)c(=O)n(C)c(=O)n2C)C(=O)Nc1ccccc1C(N)=O	inactive	inactive	inactive	inactive	inactive	inactive	inactive	inactive	inactive	inactive	inactive	inactive	inactive	inactive	inactive	inactive	inactive	inactive	–	–
C[C@@H]1NC(=O)[C@H](Cc2ccc(O)cc2)NC(=O)c2cc(O)ccc2NC(=O)[C@@H]2CCCN2C(=O)[C@H](C)NC1=O (cyclo(AAP[X1]Y))	–	–	–	–	–	–	–	–	–	–	–	–	–	–	–	–	–	–	12.5 µM (≈ 6.72 µg/mL)	12.5 µM (≈ 6.72 µg/mL)
COC(=O)c1ccccc1NC(=O)[C@H](CCS(C)(=O)=O)NC(=O)c1cnc2c(n1)c(=O)n(C)c(=O)n2C	inactive	inactive	inactive	inactive	inactive	inactive	inactive	inactive	inactive	inactive	inactive	inactive	inactive	inactive	inactive	inactive	inactive	inactive	–	–
